Screening results (PubChem BioAssay)
SENP1 inh: blocks the human SENP1 SUMO protease catalytic domain | recombinant SENP1 catalytic domain, CyPet-SUMO1-YPet FRET cleavage | inhibition, % at 10 µM | 360,000 tested, 0.21% active;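 active = inhibition at least 30% at 10 µM, raw YFP signal under a set limit, fluorescence ratio 0.5 to 1.5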;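 also: 0% = enzyme with DMSO and 100% = no enzyme wells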
Target sequence (Q9P0U3 419-644 limits assumed): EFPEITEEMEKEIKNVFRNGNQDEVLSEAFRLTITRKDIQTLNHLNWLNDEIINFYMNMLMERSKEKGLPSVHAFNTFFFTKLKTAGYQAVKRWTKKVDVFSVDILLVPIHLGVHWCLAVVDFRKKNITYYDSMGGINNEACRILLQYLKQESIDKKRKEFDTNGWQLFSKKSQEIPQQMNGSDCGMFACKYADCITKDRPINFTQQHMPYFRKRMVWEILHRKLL
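Assay system: hSENP1 catalytic domain, recombinant. Amount: SENP1 enzyme, 20 pM final. Schedule: 50 min reaction, RT, dark. Technique: FRET, CFP and YFP emission. Control set: no-enzyme wells low, DMSO-plus-enzyme wells high control.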
H9c2 protect: myocardial damage modulation in H9c2 cells; H9c2 cardiomyocytes, H2O2 injury protection, ATPLite, 2 h; protection from H2O2 cell death, % at 20 µM; 360,000 tested, 0.63% active; AID 588492;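 active = compounds giving at least 50% protection of heart cells from peroxide-induced death in the single-dose screen, raw or plate-pattern-corrected value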;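 also: 0% = DMSO wells with peroxide and 100% = DMSO wells without peroxide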
Pemphigus Ab inh: human desmoglein-3 autoantibody binding inhibition. P32926. DSG3-coupled beads, scFv-anti-DSG3-GFP binding, flow cytometry; hits give low values. binding (percent of control), % at 10 µM. 310,000 tested, 0.48% active. AID 588358;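 active = binding more than 3 SD below its plate's average and above zero; inconclusive = below that plate limit but binding exactly zero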;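 also: hits lower antibody fragment binding to DSG3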
Myeloid diff MLP: compounds promoting myeloid differentiation | ER-HoxA9 myeloid progenitors, lysozyme-GFP differentiation, flow cytometry | calls only at 10 µM | 360,000 tested, 1% active | AID 624256;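 active = normalized GFP-positive differentiation at or above the plate's own cutoff, the solvent-only control mean plus 3 SD; inconclusive = no clear call, values can overlap the other calls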;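 also: cells exposed to compound for four days before flow analysis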
HNF4A DNA FP: change in binding of human HNF4 alpha to DNA. P41235. HNF4a-FITC DNA binding, fluorescence polarization, 1 h. activity change, % at 10 µM. 360,000 tested, 0.3% active; in the data active = activity change above about 30%, passing the limit was not always enough
Exocytosis inh: blocks lytic granule exocytosis. TALL-104 LAMP-1 surface exposure, flow cytometry; cells stimulated with thapsigargin and PMA. inhibition, % at 10 µM. 360,000 tested, 0.66% active. AID 651702;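 active = inhibition above about 55%, limit read from the data; inconclusive = no clear call, values can overlap the other calls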
Granule exo CP1: lytic granule exocytosis inhibition; shares compounds with Exocytosis inh; TALL-104 cells, LAMP-1 externalization, flow cytometry; stimulated with PMA plus thapsigargin; inhibition, % at 10 µM; 1,500 tested, 11% active; in the data active = inhibition above about 60%;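 also: 0% = stimulated vehicle wells and 100% = unstimulated wells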
* = called active by the depositor; i = inactive; ? = inconclusive; / = no result shown. Shown are actives, neighbours in structure and some others; about 3% of the full set was active somewhere.

SMILES | SENP1 inh | H9c2 protect | Pemphigus Ab inh | Myeloid diff MLP | HNF4A DNA FP | Exocytosis inh | Granule exo CP1
COc1ccc(Cl)cc1NC(=S)NCCc1ccc(F)cc1 | -1 | 1 | / | i | -3 | 5 | /
OC(CN1CCN(c2ccccc2F)CC1)c1ccc(F)cc1 (centres undefined) | -1 | -1 | 106 | i | 3 | -4 | /
O=C(NNS(=O)(=O)c1ccccc1[N+](=O)[O-])c1cccnc1 | 0 | 16 | 101 | i | -4 | 1 | /
CC(NC(=O)c1ccco1)C(=O)N1CCCCC1 (centres undefined) | 0 | 1 | ? | i | -4 | 0 | /
COc1ccccc1Cc1c(-c2ccco2)nc2c3ccccc3ccn12 | -31 | / | / | i | 8 | 76* | -3
O=C(N/N=C/c1sc(N2CCOCC2)nc1-c1ccccc1)c1ccc(O)cc1 | -77 | 23 | 88 | i | -3 | -1 | /
COc1cc(NC(=O)c2ccccc2OCc2ccccc2)cc(OC)c1OC | -1 | -2 | 108 | i | -2 | 84* | -7
O=C(c1ccc(Cl)cc1)C(CN1CCCC1)c1ccccc1 (centres undefined) | 1 | -23 | 147 | / | 3 | 59* | -9
O=[N+]([O-])c1ccc(N2CCN(CC3CCCCC3)CC2)cc1 | -4 | 0 | 106 | i | 3 | 63* | -4
O=C(CN1CCN(Cc2ccccc2Cl)CC1)N/N=C/c1ccccn1 | 0 | -4 | 106 | i | 28 | -5 | /
CCCCS(=O)CC(CS(=O)CCCC)OC(=O)c1ccccc1 (centres undefined) | 1 | 9 | / | i | 1 | 0 | /
O=C(COC(=O)c1ccc(NS(=O)(=O)c2cccs2)cc1O)Nc1nc2ccccc2s1 | -2 | -5 | 101 | i | -1 | 2 | /
O=C(Cc1ccc2c(c1)CCCC2)Nc1ccccc1Br | 1 | -6 | 98 | i | -2 | -3 | /
COc1ccc(-c2csc3ncnc(N4CCN(c5ccccc5)CC4)c23)cc1 | 0 | 12 | 109 | i | 1 | 70* | -10
COc1cc(CN(C)CC2CCCN(CCc3cccc(C(F)(F)F)c3)C2)ccc1O (centres undefined) | 1 | -7 | 109 | i | 1 | 56* | -3
COCCCNC(=O)Cc1c(C)c2cc3c(cc2oc1=O)OC(C)(C)CC3 | -2 | 3 | 101 | i | 0 | -9 | /
O=C(CCCCC(=O)NC1CCCC1)NC1CCCC1 | 2 | 9 | 99 | i | -3 | -7 | /
CCCCSc1nc2sc3c(c2c(=O)n1-c1ccccc1)CCN(C)C3 | -23 | -1 | 107 | i | 7 | -8 | /
CC1(C)CC(=O)C=C(NCC(=O)O)C1 | -20 | 0 | 78 | i | 0 | -2 | /
COc1ccc([N+](=O)[O-])cc1Nc1c2ccccc2nc2ccccc12 | -8 | -20 | 115 | / | -5 | 73* | 73*
Clc1ccc(CNC2CCN(Cc3ccccc3)CC2)cc1 | 0 | 8 | 113 | i | 4 | 67* | -11
CC(=O)COc1ccccc1OC(=O)c1ccco1 | -2 | 0 | / | i | 3 | 1 | /
NS(=O)(=O)c1ccc(NC(=O)COc2ccc(S(=O)(=O)N3CCCC3)cc2)cc1 | 5 | -2 | 111 | i | 1 | -10 | /
CC(C)C[C@@H](CN1CCC[C@@H]1CN1C(=S)NC[C@@H]1Cc1ccccc1)N1C[C@H](Cc2ccc(O)cc2)N(CC2CCCCC2)C1=S | 3 | 5 | / | i | 1 | 2 | /
Cc1ccc(-c2nn(-c3ccccc3)cc2CO)cc1 | 2 | -6 | 96 | i | 1 | -4 | /
SMILES | SENP1 inh | H9c2 protect | Pemphigus Ab inh | Myeloid diff MLP | HNF4A DNA FP | Exocytosis inh | Granule exo CP1
CC(=O)Nc1cccc(OCC(=O)NCCC2=CCCCC2)c1 | 1 | 7 | 113 | i | -2 | 95* | -14
O=C(Nc1ccc(N2CCN(c3ncccc3C(F)(F)F)CC2)nc1)c1cccs1 | 2 | 4 | 107 | i | 3 | 75* | 18
COc1ccccc1CCNC(=O)CCSc1nc(-c2ccco2)cc(C(F)(F)F)n1 | -4 | 1 | 98 | i | -1 | 64* | -5
CSc1ncc(Cl)c(C(=O)Nc2cccnc2)n1 | -1 | 3 | 104 | i | 0 | 79* | -4
C#CCNC(=O)C1=C[C@@H](c2coc3ccccc3c2=O)C[C@@H](OCc2ccc(CO)cc2)O1 | 1 | -2 | 100 | i | 3 | 88* | -5
Cc1[nH]c2ccccc2c1C(c1ccccn1)N1CCC(C(N)=O)CC1 (centres undefined) | 4 | 20 | 108 | i | -2 | 57* | 18
Cc1onc(-c2ccccc2)c1C(=O)OCCOc1ccc([N+](=O)[O-])cc1[N+](=O)[O-] | 2 | -12 | 102 | i | 0 | 38 | /
CCOC(=O)C1(CCOc2ccccc2)CCN(Cc2ccc(OCC)c(CO)c2)CC1 | 1 | -9 | 122 | i | -1 | 81* | -12
CC(C)(c1ccccc1)c1ccc(OCC(O)CNC2CCN(Cc3ccccc3)CC2)cc1 (centres undefined) | 0 | -26 | 107 | / | -1 | 62* | 85*
COc1ccc(NCc2nnc(SCC(=O)NCc3ccccc3)n2-c2ccccc2OC)cc1 | -2 | -1 | 107 | i | 0 | 20 | /
N=c1c2c(-c3ccccc3)c(-c3ccccc3)n(Cc3ccco3)c2ncn1Cc1ccco1 | -6 | -38 | 113 | i | 3 | 91* | 16
CC(C)C(=O)c1cc2c(cc1NC(=O)c1cccs1)OCCO2 | -1 | -1 | / | i | 0 | 75* | -11
OC(c1ccccc1)(c1ccccc1)c1ccn[nH]1 | 2 | 4 | 89 | i | 3 | -4 | /
COc1ccc2ccccc2c1/C=N/N1C(=O)CSC1=S | -2 | -1 | / | i | -119 | -4 | /
C=CCn1c(C(C)(C)C)nc2ccccc21 | 0 | 3 | 99 | i | -2 | -8 | /
COC(=O)[C@@]12C[C@@H](CC(=O)NCc3cccc(C(F)(F)F)c3)C(=O)N(Cc3ccccc3)C1=CCC(C)(C)C2 | 3 | / | / | i | 0 | 13 | /
CCOC(=O)c1cc(C(=O)c2cccs2)n2ccc(C(C)=O)cc12 | -26 | 41 | 89 | i | 2 | 97* | -2
COc1ccccc1CNC(=O)c1sccc1-c1ccccc1 | -3 | 3 | 93 | i | -2 | 66* | -13
